From ChEMBL document CHEMBL1649560, “Beta-lactamase-mediated beta-lactam resistance in Campylobacter species: prevalence of Cj0299 (bla OXA-61) and evidence for a novel beta-Lactamase in C. jejuni” (2009)

Legend:
Assay type in all cases: functional
Campylobacter coli [1] = test: Antibacterial activity against Campylobacter coli by NCCLS agar doubling dilution method
Outline: (§1)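 MICs by agar doubling dilution following the NCCLS (CLSI) Campylobacter Working Group procedure, applied to ampicillin- and amoxicillin-resistant isolates from UK chicken flocks (2000–2006). C. jejuni NCTC 11168 and C. coli NCTC 11366 served as control strains. Resistance was called at an ampicillin cutoff of 8 μg/ml. Other agents were judged against Enterobacteriaceae guidelines (BSAC, CLSI).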

Campylobacter jejuni [2] = test: Antibacterial activity against Campylobacter jejuni isolate P270 harboring blaOXA-61::cat gene by NCCLS agar doubling dilution method in presence of clavulanic acid
Campylobacter coli [3] = test: Antibacterial activity against Campylobacter coli by NCCLS agar doubling dilution method in presence of clavulanic acid; outline: as §1
Campylobacter jejuni [4] = test: Antibacterial activity against Campylobacter jejuni isolate P338 harboring blaOXA-61::cat gene by NCCLS agar doubling dilution method in presence of clavulanic acid
Outline: (§2)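 Agar doubling dilution MICs (NCCLS/CLSI Campylobacter Working Group method) against Cj0299-inactivated mutants. Mutants were made by transforming the C. jejuni isolate with pCI and selecting on Mueller-Hinton agar with 10 μg/ml chloramphenicol for 3–5 days. Chromosomal insertion was confirmed by PCR with Cj0299 and cat primers.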

Campylobacter jejuni [5] = test: Antibacterial activity against bla gene-positive and nitrocefin reaction-positive beta-lactamase harboring Campylobacter jejuni isolate P1650 by NCCLS agar doubling dilution method in presence of clavulanic acid
Outline: (§3)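 MICs by agar doubling dilution per the NCCLS (now CLSI) Campylobacter Working Group method. Isolates came from UK chicken flocks (feces, ceca or farm environment), 2000–2006. C. jejuni NCTC 11168 and C. coli NCTC 11366 served as control strains. The ampicillin resistance cutoff was 8 μg/ml; BSAC/CLSI Enterobacteriaceae guidelines were used for other agents.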

Campylobacter jejuni [6] = test: Antibacterial activity against Campylobacter jejuni isolate P1093 harboring blaOXA-61::cat gene by NCCLS agar doubling dilution method in presence of clavulanic acid; outline: as §2
Campylobacter coli [7] = test: Antibacterial activity against bla-positive and beta-lactamase-weakly positive Campylobacter coli isolate P1627 by NCCLS agar doubling dilution method in presence of clavulanic acid; outline: as §1
Campylobacter jejuni [8] = test: Antibacterial activity against bla gene-positive and nitrocefin reaction-negative beta-lactamase harboring Campylobacter jejuni isolate NCTC 11168 by NCCLS agar doubling dilution method in presence of clavulanic acid
Outline: (§4)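 MICs of β-lactams by agar doubling dilution following the NCCLS (CLSI) Campylobacter Working Group procedure, with C. jejuni NCTC 11168 and C. coli NCTC 11366 as controls. Isolates were from UK poultry flocks. β-Lactamase status was set by Cj0299 PCR (281-bp amplimer) and by a nitrocefin colour change of sonicated lysate within 5 min, or within 30 min on repeat.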

Campylobacter jejuni [9] = test: Antibacterial activity against bla gene-positive and nitrocefin reaction-positive beta-lactamase harboring Campylobacter jejuni isolate P790 by NCCLS agar doubling dilution method in presence of clavulanic acid; outline: as §3
Campylobacter jejuni [10] = test: Antibacterial activity against bla gene-positive and nitrocefin reaction-positive beta-lactamase harboring Campylobacter jejuni isolate P1730 by NCCLS agar doubling dilution method in presence of clavulanic acid; outline: as §3
Campylobacter jejuni [11] = test: Antibacterial activity against bla gene-positive and nitrocefin reaction-positive beta-lactamase harboring Campylobacter jejuni isolate P316 by NCCLS agar doubling dilution method in presence of clavulanic acid; outline: as §3
Campylobacter jejuni [12] = test: Antibacterial activity against bla gene-positive and nitrocefin reaction-negative beta-lactamase harboring Campylobacter jejuni isolate P1699 by NCCLS agar doubling dilution method in presence of clavulanic acid; outline: as §4
Campylobacter jejuni [13] = test: Antibacterial activity against bla gene-positive and nitrocefin reaction-positive beta-lactamase harboring Campylobacter jejuni isolate P1618 by NCCLS agar doubling dilution method in presence of clavulanic acid; outline: as §4
Campylobacter jejuni [14] = test: Antibacterial activity against bla gene-positive and nitrocefin reaction-positive beta-lactamase harboring Campylobacter jejuni isolate P338 by NCCLS agar doubling dilution method in presence of clavulanic acid; outline: as §3
Campylobacter jejuni [15] = test: Antibacterial activity against bla gene-positive and nitrocefin reaction-negative beta-lactamase harboring Campylobacter jejuni isolate P1698 by NCCLS agar doubling dilution method in presence of clavulanic acid; outline: as §4
Campylobacter jejuni [16] = test: Antibacterial activity against bla gene-positive and nitrocefin reaction-positive beta-lactamase harboring Campylobacter jejuni isolate P286 by NCCLS agar doubling dilution method in presence of clavulanic acid; outline: as §3
Campylobacter jejuni [17] = test: Antibacterial activity against bla gene-negative and nitrocefin reaction-negative beta-lactamase harboring Campylobacter jejuni isolate P1962 by NCCLS agar doubling dilution method in presence of clavulanic acid; outline: as §4
Campylobacter jejuni [18] = test: Antibacterial activity against Campylobacter jejuni by NCCLS agar doubling dilution method in presence of clavulanic acid; outline: as §1
Campylobacter jejuni [19] = test: Antibacterial activity against bla gene-negative and nitrocefin reaction-negative beta-lactamase harboring Campylobacter jejuni isolate P835 by NCCLS agar doubling dilution method in presence of clavulanic acid; outline: as §4
Campylobacter jejuni [20] = test: Antibacterial activity against bla gene-positive and nitrocefin reaction-positive beta-lactamase harboring Campylobacter jejuni isolate P285 by NCCLS agar doubling dilution method in presence of clavulanic acid; outline: as §3
Campylobacter jejuni [21] = test: Antibacterial activity against bla gene-positive and nitrocefin reaction-positive beta-lactamase harboring Campylobacter jejuni isolate P1093 by NCCLS agar doubling dilution method in presence of clavulanic acid; outline: as §4
Campylobacter jejuni [22] = test: Antibacterial activity against bla gene-positive and nitrocefin reaction-positive beta-lactamase harboring Campylobacter jejuni isolate P305 by NCCLS agar doubling dilution method in presence of clavulanic acid; outline: as §3
Campylobacter coli [23] = test: Antibacterial activity against bla gene-positive and nitrocefin reaction-positive beta-lactamase harboring Campylobacter coli isolate P1826 by NCCLS agar doubling dilution method in presence of clavulanic acid; outline: as §4
Campylobacter jejuni [24] = test: Antibacterial activity against bla gene-negative and nitrocefin reaction-positive beta-lactamase harboring Campylobacter jejuni isolate P843 by NCCLS agar doubling dilution method in presence of clavulanic acid; outline: as §4
Campylobacter coli [25] = test: Antibacterial activity against bla gene-positive and nitrocefin reaction-positive beta-lactamase harboring Campylobacter coli isolate P321 by NCCLS agar doubling dilution method in presence of clavulanic acid; outline: as §4
Campylobacter jejuni [26] = test: Antibacterial activity against bla gene-negative and nitrocefin reaction-negative beta-lactamase harboring Campylobacter jejuni isolate P850 by NCCLS agar doubling dilution method in presence of clavulanic acid; outline: as §4
Campylobacter jejuni [27] = test: Antibacterial activity against Campylobacter jejuni by NCCLS agar doubling dilution method; outline: as §1
Campylobacter jejuni [28] = test: Antibacterial activity against bla gene-negative and nitrocefin reaction-positive beta-lactamase harboring Campylobacter jejuni isolate P854 by NCCLS agar doubling dilution method in presence of clavulanic acid; outline: as §4
Campylobacter jejuni [29] = test: Antibacterial activity against bla gene-positive and nitrocefin reaction-negative beta-lactamase harboring Campylobacter jejuni isolate P1699 by NCCLS agar doubling dilution method; outline: as §4
Campylobacter jejuni [30] = test: Antibacterial activity against bla gene-positive and nitrocefin reaction-positive beta-lactamase harboring Campylobacter jejuni isolate P1650 by NCCLS agar doubling dilution method; outline: as §4
Campylobacter jejuni [31] = test: Antibacterial activity against Campylobacter jejuni isolate P1093 harboring blaOXA-61::cat gene by NCCLS agar doubling dilution method; outline: as §2
Campylobacter jejuni [32] = test: Antibacterial activity against Campylobacter jejuni isolate P270 harboring blaOXA-61::cat gene by NCCLS agar doubling dilution method
Campylobacter jejuni [33] = test: Antibacterial activity against bla gene-positive and nitrocefin reaction-positive beta-lactamase harboring Campylobacter jejuni isolate P790 by NCCLS agar doubling dilution method; outline: as §3
Campylobacter jejuni [34] = test: Antibacterial activity against bla gene-positive and nitrocefin reaction-positive beta-lactamase harboring Campylobacter jejuni isolate P1093 by NCCLS agar doubling dilution method; outline: as §4
Campylobacter jejuni [35] = test: Antibacterial activity against bla gene-positive and nitrocefin reaction-positive beta-lactamase harboring Campylobacter jejuni isolate P285 by NCCLS agar doubling dilution method; outline: as §3
Campylobacter jejuni [36] = test: Antibacterial activity against Campylobacter jejuni isolate P338 harboring blaOXA-61::cat gene by NCCLS agar doubling dilution method; outline: as §2
Campylobacter jejuni [37] = test: Antibacterial activity against bla gene-positive and nitrocefin reaction-negative beta-lactamase harboring Campylobacter jejuni isolate P1698 by NCCLS agar doubling dilution method; outline: as §4
Campylobacter jejuni [38] = test: Antibacterial activity against bla gene-negative and nitrocefin reaction-positive beta-lactamase harboring Campylobacter jejuni isolate P854 by NCCLS agar doubling dilution method; outline: as §4
Campylobacter jejuni [39] = test: Antibacterial activity against bla gene-positive and nitrocefin reaction-positive beta-lactamase harboring Campylobacter jejuni isolate P1618 by NCCLS agar doubling dilution method; outline: as §4
Campylobacter coli [40] = test: Antibacterial activity against bla gene-positive and nitrocefin reaction-positive beta-lactamase harboring Campylobacter coli isolate P321 by NCCLS agar doubling dilution method; outline: as §4
Campylobacter jejuni [41] = test: Antibacterial activity against bla gene-positive and nitrocefin reaction-positive beta-lactamase harboring Campylobacter jejuni isolate P316 by NCCLS agar doubling dilution method; outline: as §3
Campylobacter jejuni [42] = test: Antibacterial activity against bla gene-positive and nitrocefin reaction-positive beta-lactamase harboring Campylobacter jejuni isolate P305 by NCCLS agar doubling dilution method; outline: as §3
Campylobacter jejuni [43] = test: Antibacterial activity against bla gene-positive and nitrocefin reaction-negative beta-lactamase harboring Campylobacter jejuni NCTC 11168 by NCCLS agar doubling dilution method; outline: as §4
Campylobacter jejuni [44] = test: Antibacterial activity against bla gene-negative and nitrocefin reaction-negative beta-lactamase harboring Campylobacter jejuni isolate P835 by NCCLS agar doubling dilution method; outline: as §4
Campylobacter jejuni [45] = test: Antibacterial activity against bla gene-negative and nitrocefin reaction-negative beta-lactamase harboring Campylobacter jejuni isolate P850 by NCCLS agar doubling dilution method; outline: as §4
Campylobacter jejuni [46] = test: Antibacterial activity against bla gene-negative and nitrocefin reaction-negative beta-lactamase harboring Campylobacter jejuni isolate P1962 by NCCLS agar doubling dilution method; outline: as §4
Campylobacter coli [47] = test: Antibacterial activity against bla gene-positive and nitrocefin reaction-positive beta-lactamase harboring Campylobacter coli isolate P1826 by NCCLS agar doubling dilution method; outline: as §4
Campylobacter jejuni [48] = test: Antibacterial activity against bla gene-positive and nitrocefin reaction-positive beta-lactamase harboring Campylobacter jejuni isolate P286 by NCCLS agar doubling dilution method; outline: as §3
Campylobacter coli [49] = test: Antibacterial activity against bla-positive and beta-lactamase-weakly positive Campylobacter coli isolate P1627 by NCCLS agar doubling dilution method; outline: as §3
Campylobacter jejuni [50] = test: Antibacterial activity against bla gene-positive and nitrocefin reaction-positive beta-lactamase harboring Campylobacter jejuni isolate P338 by NCCLS agar doubling dilution method; outline: as §3
Campylobacter jejuni [51] = test: Antibacterial activity against bla gene-positive and nitrocefin reaction-positive beta-lactamase harboring Campylobacter jejuni isolate P1730 by NCCLS agar doubling dilution method; outline: as §3
Campylobacter jejuni [52] = test: Antibacterial activity against bla gene-negative and nitrocefin reaction-positive beta-lactamase harboring Campylobacter jejuni isolate P843 by NCCLS agar doubling dilution method; outline: as §4

O=C(O)[C@H]1/C(=C/CO)O[C@@H]2CC(=O)N21 [CLAVULANIC ACID]
0.25 µg/mL: MIC (Campylobacter jejuni [2])
0.5 µg/mL: MIC (Campylobacter jejuni [6]) | MIC (Campylobacter jejuni [17]) | MIC (Campylobacter jejuni [19])
32 µg/mL: MIC90 (Campylobacter coli [1]) | MIC90 (Campylobacter coli [3]) | MIC (Campylobacter jejuni [21])
1 µg/mL: MIC (Campylobacter jejuni [4]) | MIC (Campylobacter jejuni [8]) | MIC (Campylobacter jejuni [15])
8 µg/mL: MIC (Campylobacter jejuni [10]) | MIC (Campylobacter jejuni [11]) | MIC (Campylobacter jejuni [14]) | MIC (Campylobacter jejuni [16]) | MIC90 (Campylobacter jejuni [18]) | MIC (Campylobacter jejuni [20]) | MIC (Campylobacter jejuni [22]) | MIC (Campylobacter coli [23]) | MIC (Campylobacter coli [25]) | MIC90 (Campylobacter jejuni [27])
4 µg/mL: MIC (Campylobacter jejuni [5]) | MIC (Campylobacter coli [7]) | MIC (Campylobacter jejuni [12]) | MIC50 (Campylobacter jejuni [18]) | MIC (Campylobacter jejuni [24]) | MIC (Campylobacter jejuni [26]) | MIC50 (Campylobacter jejuni [27]) | MIC (Campylobacter jejuni [28])
16 µg/mL: MIC50 (Campylobacter coli [1]) | MIC50 (Campylobacter coli [3]) | MIC (Campylobacter jejuni [9])
2 µg/mL: MIC (Campylobacter jejuni [13])

C[C@@H](O)[C@H]1C(=O)N2C(C(=O)O)=C(SCCNC=N)C[C@H]12 [IMIPENEM ANHYDROUS]
0.06 µg/mL: MIC50 (Campylobacter coli [1]) | MIC (Campylobacter jejuni [30]) | MIC (Campylobacter jejuni [37]) | MIC (Campylobacter jejuni [38]) | MIC (Campylobacter jejuni [41]) | MIC (Campylobacter jejuni [42]) | MIC (Campylobacter jejuni [44]) | MIC (Campylobacter jejuni [45]) | MIC (Campylobacter jejuni [50]) | MIC90 (Campylobacter jejuni [27]) | MIC (Campylobacter jejuni [52])
0.015 µg/mL: MIC (Campylobacter jejuni [35]) | MIC (Campylobacter jejuni [39]) | MIC (Campylobacter jejuni [46]) | MIC (Campylobacter jejuni [51])
0.25 µg/mL: MIC (Campylobacter jejuni [48])
0.03 µg/mL: MIC (Campylobacter jejuni [29]) | MIC (Campylobacter jejuni [32]) | MIC (Campylobacter jejuni [36]) | MIC (Campylobacter jejuni [43]) | MIC (Campylobacter coli [47]) | MIC50 (Campylobacter jejuni [27])
0.12 µg/mL: MIC90 (Campylobacter coli [1]) | MIC (Campylobacter jejuni [31]) | MIC (Campylobacter jejuni [33]) | MIC (Campylobacter jejuni [34]) | MIC (Campylobacter coli [40]) | MIC (Campylobacter coli [49])
